Assay results: ChEMBL document CHEMBL1130131, “12,13-isotaxanes: synthesis of new potent analogs and X-ray crystallographic confirmation of structure” (J Med Chem, 1997)

Tests used:
Mus musculus [1] = assay: % T/C(is ratio of median survival time in the group receiving the optimal dose to median survival time in the vehicle control group X 100.) is measured in B16 melanoma cells at the dose of 50 ng/kg on the days 1 and 3(experiment 1); format: functional
Method in brief: (§1)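 B6D2F1 mice bearing intraperitoneally implanted B16 melanoma (method adapted from earlier work); test agent given iv on days 1 and 3, optimal total dose reported in ng/kg. %T/C = median survival time of the optimal-dose group divided by median survival time of the vehicle control group × 100. Values are individual results from two separate experiments.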

A2780 = assay: Concentration of compound to inhibit the growth of human A2780 ovarian carcinoma cells(in vitro); format: functional, cell-based
Mus musculus [2] = assay: % T/C(is ratio of median survival time in the group receiving the optimal dose to median survival time in the vehicle control group X 100.) is measured in B16 melanoma cells at the dose of 50 ng/kg on the days 1 and 3(experiment 2); format: functional; method in brief: as §1
B16 = assay: Concentration inducing 20% mitotic index for mitotic block in murine B16 melanoma cells; format: functional, Mus musculus
Method in brief: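 B16 melanoma cells were treated in culture, and mitotic index was measured by a method adapted from earlier work. The value is the drug concentration giving a 20% mitotic index.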

Mus musculus [3] = assay: % T/C was measured in B6D2F1 mice bearing ip-implanted B16 melanoma cells at the dose of 100n g/kg on the days 1 and 3; format: functional
Method in brief: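 B6D2F1 mice bearing intraperitoneally implanted B16 melanoma received compound iv on days 1 and 3, with the total dose stated. %T/C = median survival time at the optimal dose ÷ median survival time of vehicle-treated controls × 100. The method was adapted from earlier work.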

Structure (SMILES) | T/C (Mus musculus [1]) [%] | IC50 (A2780) [nM] | T/C (Mus musculus [2]) [%] | Concentration giving 20% mitotic index (B16) [nM] | T/C (Mus musculus [3]) [%]
CC(=O)O[C@@]12COC1C[C@@H]1C[C@@]13C(=O)[C@H](O)C1C(C)=C(OC(=O)[C@H](O)[C@@H](NC(=O)OC(C)(C)C)c4ccccc4)C[C@@](O)([C@@H](OC(=O)c4ccccc4)C23)C1(C)C (some centres undefined) | 184 | 1.9 | 210 | 7 | –
CC(=O)O[C@H]1C(=O)[C@]23C[C@H]2CC2OC[C@@]2(OC(C)=O)C3[C@H](OC(=O)c2ccccc2)[C@]2(O)CC(OC(=O)[C@H](O)[C@@H](NC(=O)NC(C)(C)C)c3ccccc3)=C(C)C1C2(C)C (some centres undefined) | 213 | 0.6 | 225 | 10 | –
CC(=O)O[C@@]12CO[C@@H]1C[C@H](O)[C@@]1(C)C(=O)[C@H](O)C3=C(C)[C@@H](OC(=O)[C@H](O)[C@@H](NC(=O)OC(C)(C)C)c4ccccc4)C[C@@](O)([C@@H](OC(=O)c4ccccc4)[C@H]21)C3(C)C.O.O.O [DOCETAXEL] | – | 1.8 | – | 15 | 177
CC(=O)O[C@H]1C(=O)[C@]2(C)C=CC3OC[C@@]3(OC(C)=O)C2[C@H](OC(=O)c2ccccc2)[C@]2(O)CC(OC(=O)[C@H](O)[C@@H](NC(=O)NC(C)(C)C)c3ccccc3)=C(C)C1C2(C)C (some centres undefined) | 232 | 0.5 | 241 | 10 | –
CC(=O)O[C@H]1C(=O)[C@]2(C)C=CC3OC[C@@]3(OC(C)=O)C2[C@H](OC(=O)c2ccccc2)[C@]2(O)CC(OC(=O)[C@H](O)[C@@H](NC(=O)OC(C)(C)C)c3ccccc3)=C(C)C1C2(C)C (some centres undefined) | 181 | 1.2 | 181 | 10 | –
